This is an account of results in ChEMBL document CHEMBL2157978, “Design, synthesis, and biological evaluation of nonsteroidal cycloalkane[d]isoxazole-containing androgen receptor modulators” (J Med Chem, 2012).

The target in assay [1] is T1, Androgen receptor (Homo sapiens) (UniProt P10275).
T1 sequence (whole entry): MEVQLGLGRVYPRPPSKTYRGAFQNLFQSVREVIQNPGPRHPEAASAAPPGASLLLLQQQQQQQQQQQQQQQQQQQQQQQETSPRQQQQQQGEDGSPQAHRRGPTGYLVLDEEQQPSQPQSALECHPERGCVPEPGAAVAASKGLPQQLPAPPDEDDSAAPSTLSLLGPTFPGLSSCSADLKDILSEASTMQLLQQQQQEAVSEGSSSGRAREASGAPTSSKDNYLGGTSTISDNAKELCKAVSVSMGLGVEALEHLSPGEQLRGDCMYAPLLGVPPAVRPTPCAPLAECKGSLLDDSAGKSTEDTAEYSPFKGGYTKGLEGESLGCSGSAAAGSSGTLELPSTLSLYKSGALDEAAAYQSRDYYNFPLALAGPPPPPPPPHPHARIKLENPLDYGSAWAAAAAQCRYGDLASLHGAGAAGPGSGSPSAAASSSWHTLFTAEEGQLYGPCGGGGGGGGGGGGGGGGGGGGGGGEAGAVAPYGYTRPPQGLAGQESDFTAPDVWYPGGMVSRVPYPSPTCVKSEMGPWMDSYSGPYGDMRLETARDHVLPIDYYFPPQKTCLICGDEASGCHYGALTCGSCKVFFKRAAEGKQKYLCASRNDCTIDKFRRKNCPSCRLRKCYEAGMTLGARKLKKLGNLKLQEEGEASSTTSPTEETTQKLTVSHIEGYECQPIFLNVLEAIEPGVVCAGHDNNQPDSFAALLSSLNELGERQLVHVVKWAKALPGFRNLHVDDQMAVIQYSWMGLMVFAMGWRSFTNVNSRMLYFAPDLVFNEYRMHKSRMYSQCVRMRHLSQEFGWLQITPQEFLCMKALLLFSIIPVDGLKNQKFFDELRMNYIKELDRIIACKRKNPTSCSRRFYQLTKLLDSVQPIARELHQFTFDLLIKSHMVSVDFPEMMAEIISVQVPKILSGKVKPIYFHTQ
The assay is described as follows: Potency index, ratio of RBA of (R)-bicalutamide to RBA of compound for human androgen receptor.

For assay [2], the target named is T1, Androgen receptor (Homo sapiens). The assay is described as follows: Potency index, ratio of RBA of hydroxyflutamide to RBA of compound for human androgen receptor.
The test system of assay [3] is T2, Androgen receptor (Homo sapiens), P10275 [W742L].
T2 sequence (whole entry): T1 sequence (whole entry) with W742L
The assay is described as follows: Antagonist activity at human Androgen receptor W741L mutant expressed in COS-1 cells co-transfected with pSG5 assessed as reduction in testosterone induced luciferase activity at 10 uM after 18 hrs relative untreated control. In kind it is functional, cell-based. The essentials:
(§1)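 COS-1 cells were grown in DMEM with dextran-charcoal-treated FBS (2.5% during transfection). They were transfected for 24 h with pSG5-hART877A or pSG5-hARW741L, plus the pProbasin(−285/+32)-Luc reporter and a pCMVβ control.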

For assay [4], the system named is Androgen receptor (Homo sapiens), P10275 [T878A]. The assay is described as follows: Antagonist activity at human Androgen receptor T877A mutant expressed in COS-1 cells co-transfected with pSG5 assessed as reduction in testosterone induced luciferase activity at 10 uM after 18 hrs relative untreated control. In kind it is functional, cell-based. The essentials:
as §1

In assay [5] the target is T1, Androgen receptor (Homo sapiens). The assay is described as follows: Agonist activity at wild type human androgen receptor expressed in COS-1 cells co-transfected with pSG5 assessed as effect on testosterone induced luciferase activity at 1 nM to 10 uM after 18 hrs relative untreated control. In kind it is functional, cell-based. Summed up:
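COS-1 cells were seeded in DMEM with 10% dextran-charcoal-treated FBS. After switching to 2.5% FBS, they were transfected for 24 h with pSG5-hAR, the pProbasin(−285/+32)-Luc reporter and a pCMVβ internal control. […] Luciferase was normalized to β-galactosidase and protein.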

Assay [6] shares this target. The assay is described as follows: Agonist activity at wild type human androgen receptor expressed in COS-1 cells co-transfected with pSG5 assessed as effect on testosterone induced luciferase activity at 10 uM after 18 hrs relative untreated control. In kind it is functional, cell-based.
Assay [7] deals with Luciferin 4-monooxygenase (Photinus pyralis) (UniProt P08659). The assay is described as follows: Inhibition of Photinus pyralis recombinant luciferase at 10 uM incubated for 20 mins. The essentials:
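Purified firefly luciferase diluted to 0.1 μg/mL in 1x Reporter Lysis Buffer, with compound added from ethanol stocks (10⁻³–10⁻⁷ mol/L dilutions) in triplicate. Incubated 20 min at rt, then luciferase substrate added and luminescence read. Blank (lysis buffer) and ethanol-vehicle controls were included.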

Assay [8] addresses T3, Androgen receptor (Homo sapiens, UniProt P10275).
T3 sequence (P10275 whole entry): T1 sequence (whole entry)
The assay is described as follows: Displacement of [3H]R1881 from wild type human androgen receptor expressed in COS-1 cells co-transfected with pSG5 after 2 hrs by scintillation assay.

Structures are written as SMILES. Where a chain is given by its changes, count along the chain named. Activity calls are given as the source filed them. Unless noted, the calls are words filed in the database; no cut-off is given here.

Chain of Androgen receptor (Homo sapiens), P10275 [T878A] (P10275 whole entry T878A): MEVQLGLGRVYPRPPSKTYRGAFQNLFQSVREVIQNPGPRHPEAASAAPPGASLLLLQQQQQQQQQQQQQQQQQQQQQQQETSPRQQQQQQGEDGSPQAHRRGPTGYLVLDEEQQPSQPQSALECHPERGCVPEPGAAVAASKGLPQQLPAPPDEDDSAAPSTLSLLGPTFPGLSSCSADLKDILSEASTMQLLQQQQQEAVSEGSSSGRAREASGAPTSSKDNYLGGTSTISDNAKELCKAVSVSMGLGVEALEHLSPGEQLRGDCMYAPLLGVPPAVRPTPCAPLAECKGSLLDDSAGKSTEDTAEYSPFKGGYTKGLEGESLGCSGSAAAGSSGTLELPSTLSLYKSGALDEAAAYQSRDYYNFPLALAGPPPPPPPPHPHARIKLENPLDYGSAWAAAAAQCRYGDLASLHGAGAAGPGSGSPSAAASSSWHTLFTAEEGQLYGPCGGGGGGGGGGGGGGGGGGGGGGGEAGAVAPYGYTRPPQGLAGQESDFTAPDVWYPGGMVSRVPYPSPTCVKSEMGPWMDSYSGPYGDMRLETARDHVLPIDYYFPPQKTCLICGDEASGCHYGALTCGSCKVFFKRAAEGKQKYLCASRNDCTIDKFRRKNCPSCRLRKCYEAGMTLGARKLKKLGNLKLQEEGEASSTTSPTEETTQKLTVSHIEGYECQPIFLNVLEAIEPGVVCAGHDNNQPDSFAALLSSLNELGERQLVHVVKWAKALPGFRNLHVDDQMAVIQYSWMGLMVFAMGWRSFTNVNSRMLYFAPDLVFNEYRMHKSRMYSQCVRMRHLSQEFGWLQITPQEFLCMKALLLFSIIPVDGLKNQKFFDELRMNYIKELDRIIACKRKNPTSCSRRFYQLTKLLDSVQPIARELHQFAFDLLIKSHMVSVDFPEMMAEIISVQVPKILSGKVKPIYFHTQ
Chain of Luciferin 4-monooxygenase (Photinus pyralis) (P08659 whole entry): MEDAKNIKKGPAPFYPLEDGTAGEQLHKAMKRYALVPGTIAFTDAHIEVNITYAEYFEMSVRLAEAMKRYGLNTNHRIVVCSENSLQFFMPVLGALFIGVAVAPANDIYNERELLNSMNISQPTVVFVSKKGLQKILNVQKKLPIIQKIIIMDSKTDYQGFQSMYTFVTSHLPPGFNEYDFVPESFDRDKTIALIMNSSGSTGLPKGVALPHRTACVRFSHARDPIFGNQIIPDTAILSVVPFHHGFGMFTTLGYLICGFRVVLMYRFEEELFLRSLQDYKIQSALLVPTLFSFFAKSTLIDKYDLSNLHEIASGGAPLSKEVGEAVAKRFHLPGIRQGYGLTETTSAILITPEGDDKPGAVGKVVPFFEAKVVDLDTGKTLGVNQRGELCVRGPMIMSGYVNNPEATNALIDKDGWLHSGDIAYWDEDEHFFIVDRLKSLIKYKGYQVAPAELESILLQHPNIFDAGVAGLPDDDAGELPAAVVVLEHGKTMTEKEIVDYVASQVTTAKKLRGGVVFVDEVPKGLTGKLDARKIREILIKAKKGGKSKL

Usually IC50 stands for the concentration that gives 50% inhibition. Read a low IC50 as greater potency in that assay. Regarding `N#Cc1ccc(C2=NOC3CCCCC23)cc1C(F)(F)F` (racemic), the figures for the Ratio in assay [1] and in assay [2] were 4 and 8, respectively. Also, the outcome in assay [3] and in assay [4] was Active. Also, the result in assay [5] and in assay [6] was inactive. Also, the inhibition entry in assay [7] is “inactive”. Further, the IC50 in assay [8] is 27.5 nM.
As for `O=[N+]([O-])c1ccc(C2=NOC3CCCCC23)cc1C(F)(F)F` (racemic), the outcome in assay [3] and in assay [4] was Active. Further, the outcome in assay [5] and in assay [6] was inactive. In addition, in assay [7], the inhibition result is “inactive”. In assay [8], the IC50 is 120 nM.
